Data from ChEMBL document CHEMBL5696442, “Discovery of type II inhibitors of TGFβ-activated kinase 1 (TAK1) and mitogen-activated protein kinase kinase kinase kinase 2 (MAP4K2)” (J Med Chem, 2015).
pIC50: −log10 of the molar value.

Experiments:
[1] = molecular target: T1, Mitogen-activated protein kinase kinase kinase kinase 2 (Homo sapiens, UniProt Q12851); experiment: Inhibition of MAP4K2 (unknown origin) Lys1 labeling site by KiNativ Profiling analysis
T1 sequence (Q12851 whole entry): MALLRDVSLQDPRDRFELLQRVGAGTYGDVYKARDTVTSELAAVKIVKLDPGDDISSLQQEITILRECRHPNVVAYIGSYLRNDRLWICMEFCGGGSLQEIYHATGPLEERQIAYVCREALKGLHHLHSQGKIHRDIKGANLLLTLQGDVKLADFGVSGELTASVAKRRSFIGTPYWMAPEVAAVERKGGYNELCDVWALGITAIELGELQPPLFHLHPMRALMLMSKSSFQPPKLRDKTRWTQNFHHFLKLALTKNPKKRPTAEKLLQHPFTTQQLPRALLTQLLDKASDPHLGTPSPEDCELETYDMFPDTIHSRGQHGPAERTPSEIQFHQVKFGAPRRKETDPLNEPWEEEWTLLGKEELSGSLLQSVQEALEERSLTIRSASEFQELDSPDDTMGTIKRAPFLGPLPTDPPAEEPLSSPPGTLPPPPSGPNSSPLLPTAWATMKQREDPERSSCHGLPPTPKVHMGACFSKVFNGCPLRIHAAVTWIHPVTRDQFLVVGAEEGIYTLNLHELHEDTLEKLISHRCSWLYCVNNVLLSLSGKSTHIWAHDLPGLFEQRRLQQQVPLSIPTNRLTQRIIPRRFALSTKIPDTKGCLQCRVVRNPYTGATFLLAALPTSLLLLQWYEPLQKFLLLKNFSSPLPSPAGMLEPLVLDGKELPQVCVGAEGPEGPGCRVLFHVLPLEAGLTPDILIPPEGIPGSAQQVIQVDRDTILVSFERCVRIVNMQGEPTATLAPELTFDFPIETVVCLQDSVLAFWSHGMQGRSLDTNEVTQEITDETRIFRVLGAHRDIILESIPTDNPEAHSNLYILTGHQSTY

[2] = molecular target: T2, Mitogen-activated protein kinase 14 (Homo sapiens, UniProt Q16539); experiment: Inhibition of p38 alpha (unknown origin) by KiNativ Profiling analysis
T2 sequence (Q16539 whole entry): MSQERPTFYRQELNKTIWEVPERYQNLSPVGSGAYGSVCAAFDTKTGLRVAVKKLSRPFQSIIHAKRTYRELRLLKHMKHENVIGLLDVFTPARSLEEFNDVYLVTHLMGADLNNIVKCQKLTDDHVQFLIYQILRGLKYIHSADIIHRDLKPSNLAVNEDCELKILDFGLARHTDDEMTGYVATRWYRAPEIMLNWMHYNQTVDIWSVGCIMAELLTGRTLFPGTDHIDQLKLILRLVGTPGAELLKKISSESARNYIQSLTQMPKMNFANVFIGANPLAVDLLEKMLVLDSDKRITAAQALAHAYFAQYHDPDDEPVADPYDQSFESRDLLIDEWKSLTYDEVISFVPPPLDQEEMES

[3] = molecular target: T3, Mitogen-activated protein kinase kinase kinase 20 (Homo sapiens, UniProt Q9NYL2); experiment: Inhibition of ZAK Lys1 labeling site in human Huh-7 cell lysate at 1 uM by KiNativ Profiling analysis relative to control; assay type: subcellular
Target sequence in this assay (Q9NYL2 2-800 limits assumed): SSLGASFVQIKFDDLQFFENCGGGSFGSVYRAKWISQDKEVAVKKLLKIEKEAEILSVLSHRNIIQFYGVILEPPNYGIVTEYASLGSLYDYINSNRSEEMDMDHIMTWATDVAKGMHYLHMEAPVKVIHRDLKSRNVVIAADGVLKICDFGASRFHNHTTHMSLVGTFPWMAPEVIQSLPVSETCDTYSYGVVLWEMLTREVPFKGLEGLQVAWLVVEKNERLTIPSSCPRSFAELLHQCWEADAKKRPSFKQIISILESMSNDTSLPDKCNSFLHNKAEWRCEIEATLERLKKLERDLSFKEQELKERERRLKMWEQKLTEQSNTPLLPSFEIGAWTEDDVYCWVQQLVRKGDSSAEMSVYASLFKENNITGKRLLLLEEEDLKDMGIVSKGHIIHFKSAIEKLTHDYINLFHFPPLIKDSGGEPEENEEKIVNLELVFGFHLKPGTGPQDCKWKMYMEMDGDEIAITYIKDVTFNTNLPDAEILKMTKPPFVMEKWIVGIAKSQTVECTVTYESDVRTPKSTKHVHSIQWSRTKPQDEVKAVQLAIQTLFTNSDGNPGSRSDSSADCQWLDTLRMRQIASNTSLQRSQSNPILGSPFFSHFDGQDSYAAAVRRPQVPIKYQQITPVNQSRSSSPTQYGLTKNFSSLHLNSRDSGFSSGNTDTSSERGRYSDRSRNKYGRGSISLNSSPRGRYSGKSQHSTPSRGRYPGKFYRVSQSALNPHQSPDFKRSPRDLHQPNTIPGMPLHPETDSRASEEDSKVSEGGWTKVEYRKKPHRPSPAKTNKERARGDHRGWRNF

[4] = molecular target: T4, Mitogen-activated protein kinase kinase kinase kinase 2 (Homo sapiens) (UniProt Q12851); experiment: Inhibition of MAP4K2 Lys1 labeling site in human A-375 cells at 0.5 uM by KiNativ Profiling analysis relative to control; assay type: cell-based
T4 sequence (whole entry): T1 sequence (Q12851 whole entry)

Ephrin type-A receptor 2 [5] = molecular target: T5, Ephrin type-A receptor 2 (Homo sapiens, UniProt P29317); experiment: Inhibition of EphA2 (unknown origin) ACT labeling site by KiNativ Profiling analysis
T5 sequence (P29317 whole entry): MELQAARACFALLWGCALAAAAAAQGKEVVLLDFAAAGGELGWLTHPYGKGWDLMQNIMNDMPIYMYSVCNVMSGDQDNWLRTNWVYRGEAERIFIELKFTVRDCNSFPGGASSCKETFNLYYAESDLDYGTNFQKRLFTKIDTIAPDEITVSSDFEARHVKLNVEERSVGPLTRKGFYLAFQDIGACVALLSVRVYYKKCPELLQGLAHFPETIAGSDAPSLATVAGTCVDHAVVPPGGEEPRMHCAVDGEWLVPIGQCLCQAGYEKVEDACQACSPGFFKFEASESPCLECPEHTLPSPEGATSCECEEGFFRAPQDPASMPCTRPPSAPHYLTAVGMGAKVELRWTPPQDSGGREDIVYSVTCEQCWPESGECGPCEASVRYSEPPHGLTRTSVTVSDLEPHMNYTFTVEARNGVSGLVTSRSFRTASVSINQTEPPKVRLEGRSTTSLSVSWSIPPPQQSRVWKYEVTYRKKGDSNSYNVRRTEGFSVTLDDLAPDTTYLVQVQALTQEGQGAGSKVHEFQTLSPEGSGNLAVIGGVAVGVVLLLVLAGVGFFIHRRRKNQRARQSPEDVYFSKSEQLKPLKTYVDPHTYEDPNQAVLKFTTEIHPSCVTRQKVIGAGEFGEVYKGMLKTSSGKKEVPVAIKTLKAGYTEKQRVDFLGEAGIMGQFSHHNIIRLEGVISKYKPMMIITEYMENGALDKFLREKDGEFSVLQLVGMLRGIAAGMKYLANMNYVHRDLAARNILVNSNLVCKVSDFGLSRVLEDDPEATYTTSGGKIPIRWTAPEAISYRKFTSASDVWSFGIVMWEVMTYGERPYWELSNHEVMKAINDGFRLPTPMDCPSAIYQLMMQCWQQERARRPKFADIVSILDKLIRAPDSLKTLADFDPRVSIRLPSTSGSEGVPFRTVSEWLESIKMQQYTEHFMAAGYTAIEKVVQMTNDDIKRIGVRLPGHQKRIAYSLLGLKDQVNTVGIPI

[6] = molecular target: T6, Tyrosine-protein kinase ABL1 (Homo sapiens, UniProt P00519); experiment: Inhibition of ABL Lys1 labeling site in human Huh-7 cell lysate at 1 uM by KiNativ Profiling analysis relative to control; assay type: subcellular
T6 sequence (P00519 whole entry): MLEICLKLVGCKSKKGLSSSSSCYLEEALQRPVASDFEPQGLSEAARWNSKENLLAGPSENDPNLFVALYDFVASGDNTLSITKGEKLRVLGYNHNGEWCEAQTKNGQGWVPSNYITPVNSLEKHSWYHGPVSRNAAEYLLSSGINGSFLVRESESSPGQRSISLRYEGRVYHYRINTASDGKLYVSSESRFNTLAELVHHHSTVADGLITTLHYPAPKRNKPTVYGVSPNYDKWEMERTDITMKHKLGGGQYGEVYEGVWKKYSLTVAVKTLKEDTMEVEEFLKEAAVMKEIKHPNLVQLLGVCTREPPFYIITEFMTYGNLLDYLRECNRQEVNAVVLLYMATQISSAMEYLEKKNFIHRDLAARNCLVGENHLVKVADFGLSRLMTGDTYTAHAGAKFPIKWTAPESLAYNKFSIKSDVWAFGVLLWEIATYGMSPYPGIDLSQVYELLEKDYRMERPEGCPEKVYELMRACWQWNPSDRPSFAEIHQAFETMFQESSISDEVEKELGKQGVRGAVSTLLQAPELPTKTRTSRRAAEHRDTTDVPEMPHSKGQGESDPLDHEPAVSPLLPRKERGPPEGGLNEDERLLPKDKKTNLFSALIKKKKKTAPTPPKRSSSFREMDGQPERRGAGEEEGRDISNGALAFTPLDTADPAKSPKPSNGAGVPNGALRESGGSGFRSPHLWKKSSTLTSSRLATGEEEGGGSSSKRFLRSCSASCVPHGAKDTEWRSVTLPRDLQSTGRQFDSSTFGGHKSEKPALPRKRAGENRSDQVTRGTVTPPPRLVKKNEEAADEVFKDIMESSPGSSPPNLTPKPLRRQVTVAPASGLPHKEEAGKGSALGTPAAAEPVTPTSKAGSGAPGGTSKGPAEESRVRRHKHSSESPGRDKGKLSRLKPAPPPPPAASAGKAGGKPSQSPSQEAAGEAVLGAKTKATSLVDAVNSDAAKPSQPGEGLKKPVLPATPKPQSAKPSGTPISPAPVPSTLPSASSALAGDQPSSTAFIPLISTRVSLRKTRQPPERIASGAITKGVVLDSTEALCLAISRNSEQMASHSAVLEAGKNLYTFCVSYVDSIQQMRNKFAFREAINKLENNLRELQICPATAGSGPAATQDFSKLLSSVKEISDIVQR

[7] = molecular target: T7, Mitogen-activated protein kinase kinase kinase 7 (Homo sapiens) (UniProt O43318); experiment: Inhibition of TAK1 Lys2 labeling site in human A-375 cells at 0.5 uM by KiNativ Profiling analysis relative to control; assay type: cell-based
T7 sequence (whole entry): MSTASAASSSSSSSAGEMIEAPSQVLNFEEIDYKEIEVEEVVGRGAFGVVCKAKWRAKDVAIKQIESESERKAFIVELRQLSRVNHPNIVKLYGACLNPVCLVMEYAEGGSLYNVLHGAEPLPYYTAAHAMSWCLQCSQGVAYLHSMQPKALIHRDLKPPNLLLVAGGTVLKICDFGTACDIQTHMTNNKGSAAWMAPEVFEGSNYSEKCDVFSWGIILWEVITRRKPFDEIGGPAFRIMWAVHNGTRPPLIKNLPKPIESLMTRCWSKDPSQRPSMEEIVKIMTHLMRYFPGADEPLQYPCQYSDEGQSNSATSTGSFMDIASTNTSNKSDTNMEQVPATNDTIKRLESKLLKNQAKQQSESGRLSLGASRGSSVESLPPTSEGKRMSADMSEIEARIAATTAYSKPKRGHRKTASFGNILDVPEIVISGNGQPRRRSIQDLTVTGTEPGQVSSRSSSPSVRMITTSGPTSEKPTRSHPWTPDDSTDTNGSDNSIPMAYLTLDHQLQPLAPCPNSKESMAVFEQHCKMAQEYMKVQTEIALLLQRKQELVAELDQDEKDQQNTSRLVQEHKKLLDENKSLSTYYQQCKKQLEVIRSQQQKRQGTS

[8] = molecular target: T2, Mitogen-activated protein kinase 14; experiment: Inhibition of p38 alpha in human Huh-7 cell lysate at 1 uM by KiNativ Profiling analysis relative to control; assay type: subcellular
[9] = molecular target: T6, Tyrosine-protein kinase ABL1; experiment: Inhibition of ABL ACT labeling site in human Huh-7 cell lysate at 1 uM by KiNativ Profiling analysis relative to control; assay type: subcellular
BaF3 [10] = experiment: Antiproliferative activity against parental mouse BaF3 cells assessed reduction in cell viability measured after 48 hrs by Celltiter-glo assay; assay type: functional, cell-based; details: BaF3, 48 h
[11] = molecular target: T3, Mitogen-activated protein kinase kinase kinase 20; experiment: Inhibition of ZAK (unknown origin) Lys1 labeling site by KiNativ Profiling analysis
Target sequence in this assay (Q9NYL2 whole entry): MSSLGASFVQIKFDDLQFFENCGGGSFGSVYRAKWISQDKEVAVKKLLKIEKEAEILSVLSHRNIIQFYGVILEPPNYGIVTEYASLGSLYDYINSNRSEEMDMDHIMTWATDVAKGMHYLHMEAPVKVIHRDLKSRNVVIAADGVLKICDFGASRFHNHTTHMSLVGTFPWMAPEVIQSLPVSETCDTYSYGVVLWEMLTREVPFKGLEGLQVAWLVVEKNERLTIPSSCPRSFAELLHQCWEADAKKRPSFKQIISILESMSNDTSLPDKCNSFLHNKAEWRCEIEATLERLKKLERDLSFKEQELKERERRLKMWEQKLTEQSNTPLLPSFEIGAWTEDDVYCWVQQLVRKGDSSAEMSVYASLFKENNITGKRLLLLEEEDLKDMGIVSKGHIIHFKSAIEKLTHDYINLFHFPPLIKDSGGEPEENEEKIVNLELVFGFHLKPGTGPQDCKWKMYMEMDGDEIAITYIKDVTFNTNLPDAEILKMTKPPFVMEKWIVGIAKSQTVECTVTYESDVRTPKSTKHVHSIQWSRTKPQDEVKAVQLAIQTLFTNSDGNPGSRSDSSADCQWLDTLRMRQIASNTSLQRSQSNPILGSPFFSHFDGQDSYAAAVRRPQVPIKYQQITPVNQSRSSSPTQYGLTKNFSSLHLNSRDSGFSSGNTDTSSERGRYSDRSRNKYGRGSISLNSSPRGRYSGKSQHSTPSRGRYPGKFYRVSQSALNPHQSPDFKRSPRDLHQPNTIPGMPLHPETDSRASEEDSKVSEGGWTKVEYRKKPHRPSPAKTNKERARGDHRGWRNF

[12] = molecular target: T8, Tyrosine-protein kinase CSK (Homo sapiens, UniProt P41240); experiment: Inhibition of CSK (unknown origin) ACT labeling site by KiNativ Profiling analysis
BaF3 [13] = experiment: Antiproliferative activity against parental mouse BaF3 cells harbouring Bcr/Abl assessed reduction in cell viability measured after 48 hrs by Celltiter-glo assay; assay type: functional, cell-based; details: BaF3, 48 h
In short: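 Cells were grown with serial dilutions of compound for 48 h, and viability was read by CellTiter-Glo. IC50 was derived from the dose–response curve. Parental Ba/F3 cells were grown in the presence of interleukin 3. The BCR-ABL line is BCR-ABL-dependent Ba/F3.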

[14] = molecular target: T9, Mitogen-activated protein kinase kinase kinase 7 (Homo sapiens, UniProt O43318); experiment: Inhibition of TAK1 (unknown origin) Lys2 labeling site by KiNativ Profiling analysis
T9 sequence (O43318 whole entry): T7 sequence (whole entry)

Ephrin type-A receptor 2 [15] = molecular target: T5, Ephrin type-A receptor 2; experiment: Inhibition of EphA2 ACT labeling site in human Huh-7 cell lysate at 1 uM by KiNativ Profiling analysis relative to control; assay type: subcellular
[16] = molecular target: T8, Tyrosine-protein kinase CSK; experiment: Inhibition of CSK ACT labeling site in human Huh-7 cell lysate at 1 uM by KiNativ Profiling analysis relative to control; assay type: subcellular
[17] = Half life in Swiss albino mouse at 1 mg/kg, iv measured upto 24 hrs by LC/MS/MS analysis; assay type: ADME, organism-based; details: in vivo
In short: (§1)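 Male Swiss albino mice. […] Blood was taken into K2EDTA from three mice per time point, from 0 to 24 h. Plasma was precipitated with acetonitrile and analysed by LC/MS/MS (LLOQ 1.138 ng/mL).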

[18] = Oral bioavailability in Swiss albino mouse at 10 mg/kg measured upto 24 hrs by LC/MS/MS analysis; assay type: ADME, organism-based; details: in vivo
In short: (§2)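 Blood was taken at 0, 0.25, 0.5, 1, 2, 4, 6, 8, 12 and 24 h from three mice per time point, into K2EDTA. Plasma was acetonitrile-precipitated and analyzed by LC/MS/MS (LLOQ 1.138 ng/mL).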

[19] = Cmax in Swiss albino mouse at 1 mg/kg, iv measured upto 24 hrs by LC/MS/MS analysis; assay type: ADME, organism-based; details: in vivo; in short: as §1
[20] = AUC last in Swiss albino mouse at 1 mg/kg, iv measured upto 24 hrs by LC/MS/MS analysis; assay type: ADME, organism-based; details: in vivo; in short: as §1
[21] = Cmax in Swiss albino mouse at 10 mg/kg, po measured upto 24 hrs by LC/MS/MS analysis; assay type: ADME, organism-based; details: in vivo
[22] = AUC last in Swiss albino mouse at 10 mg/kg, po measured upto 24 hrs by LC/MS/MS analysis; assay type: ADME, organism-based; details: in vivo
[23] = Volume of distribution at steady state in Swiss albino mouse at 1 mg/kg, iv measured upto 24 hrs by LC/MS/MS analysis; assay type: ADME, organism-based; details: in vivo
In short: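 Blood was sampled at 0, 0.083, 0.25, 0.5, 1, 2, 4, 8, 12 and 24 h (three mice per point, K2EDTA). Plasma was precipitated with acetonitrile and quantified by LC/MS/MS (LLOQ 1.138 ng/mL).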

[24] = Tmax in Swiss albino mouse at 10 mg/kg, po measured upto 24 hrs by LC/MS/MS analysis; assay type: ADME, organism-based; details: in vivo; in short: as §2
[25] = molecular target: T10, Tyrosine-protein kinase Fer (Homo sapiens, UniProt P16591); experiment: Inhibition of FER Lys1 labeling site in human Huh-7 cell lysate at 1 uM by KiNativ Profiling analysis relative to control; assay type: subcellular
[26] = molecular target: T10, Tyrosine-protein kinase Fer; experiment: Inhibition of FER (unknown origin) ACT labeling site by KiNativ Profiling analysis
[27] = molecular target: T11, Tyrosine-protein kinase Fes/Fps (Homo sapiens, UniProt P07332); experiment: Inhibition of FES (unknown origin) by KiNativ Profiling analysis
T11 sequence (P07332 whole entry): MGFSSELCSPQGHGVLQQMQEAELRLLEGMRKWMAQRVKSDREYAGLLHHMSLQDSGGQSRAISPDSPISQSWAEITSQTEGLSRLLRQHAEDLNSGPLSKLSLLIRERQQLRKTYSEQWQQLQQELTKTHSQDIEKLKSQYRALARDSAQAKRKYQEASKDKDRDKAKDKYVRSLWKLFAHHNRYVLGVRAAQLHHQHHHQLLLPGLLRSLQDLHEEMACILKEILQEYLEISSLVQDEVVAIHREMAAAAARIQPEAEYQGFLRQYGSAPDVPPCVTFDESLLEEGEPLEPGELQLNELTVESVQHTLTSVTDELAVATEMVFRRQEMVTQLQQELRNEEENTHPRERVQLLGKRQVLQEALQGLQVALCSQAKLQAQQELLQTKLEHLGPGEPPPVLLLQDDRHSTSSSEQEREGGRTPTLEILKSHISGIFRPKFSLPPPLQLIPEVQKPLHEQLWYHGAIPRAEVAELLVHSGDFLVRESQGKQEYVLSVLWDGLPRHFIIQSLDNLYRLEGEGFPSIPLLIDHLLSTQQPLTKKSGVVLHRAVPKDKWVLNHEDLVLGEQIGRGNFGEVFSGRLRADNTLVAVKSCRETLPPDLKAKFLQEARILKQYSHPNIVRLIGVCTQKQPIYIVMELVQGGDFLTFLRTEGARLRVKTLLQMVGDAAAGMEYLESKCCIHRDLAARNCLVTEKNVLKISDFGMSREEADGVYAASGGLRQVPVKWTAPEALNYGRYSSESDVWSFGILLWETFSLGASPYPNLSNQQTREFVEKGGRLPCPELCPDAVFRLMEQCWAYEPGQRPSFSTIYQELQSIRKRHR

[28] = molecular target: T11, Tyrosine-protein kinase Fes/Fps; experiment: Inhibition of FES Lys1 labeling site in human Huh-7 cell lysate at 1 uM by KiNativ Profiling analysis relative to control; assay type: subcellular

pIC50 [1]	pIC50 [2]	inhibition [3]	inhibition [4]	inhibition [6]	inhibition [7]	inhibition [8]	inhibition [9]	pIC50 [11]	pIC50 [14]	inhibition [25]	pIC50 [26]	pIC50 [27]	inhibition [28]	Structure (SMILES)	pIC50 (BaF3 [10])	pIC50 (BaF3 [13])	further results
7.69	7.15	> 96%	84.3%	77.2%	74.3%	91.8%	92.8%	7.14	6.66					CCN1CCN(Cc2ccc(NC(=O)c3ccc(C)c(CCc4cnc5[nH]ccc5c4OC)c3)cc2C(F)(F)F)CC1	5.32	8.00	pIC50 (Ephrin type-A receptor 2 [5]): 7.11; pIC50 [12]: 7.90; inhibition (Ephrin type-A receptor 2 [15]): 80.9%; inhibition [16]: 89.9%
7.36	7.53	95.2%	89.9%		86.5%	96.6%	93%	6.90	7.12					CCN1CCN(Cc2ccc(NC(=O)c3ccc(C)c(Oc4ncnc5[nH]ncc45)c3)cc2C(F)(F)F)CC1	5.10	7.26	t1/2 [17]: 52.2 min; F [18]: 11.1%; Cmax [19]: 0.2803 µg/mL; AUClast [20]: 0.1679 µg·h/mL; Cmax [21]: 0.0613 µg/mL; AUClast [22]: 0.1862 µg·h/mL; Vdss [23]: 6.1 L/kg; Tmax [24]: 30 min
7.52			93.2%	78.8%	83.7%		80.6%		6.89	92.9%	7.44	7.29	94.7%	CCN1CCN(Cc2ccc(NC(=O)c3ccc(C)c(Oc4ncnc5cc(OC)c(OC)cc45)c3)cc2C(F)(F)F)CC1	< 5.00	7.04	
	6.60		91.3%	58.4%	78.5%	98.6%	74.1%			75.8%	6.24	6.60	78.5%	CCN1CCN(Cc2ccc(NC(=O)c3ccc(C)c(Oc4cc(NC)ncn4)c3)cc2C(F)(F)F)CC1	< 5.00	7.34	
